Measured values gathered from unrelated publications.
Effect on: metabolic stability
Species: human

O=C(O)Cc1ccccc1Nc1c(Cl)cccc1Cl — half-life (liver microsomes; 1 µM): 12 min
CC(C)NCC(O)COc1cccc2ccccc12 (racemic) — half-life (liver microsomes; 2 µM; pH 7.4): 68.2 min
CN(C)CC(=O)OCc1cc2[nH]c(=S)n(Cc3cccnc3)c(=O)c2cc1Cl — half-life (liver microsomes; 1 µM; pH 7.4): < 5 min
CCCN(CCC)CCNc1ccc2c(=O)c3c([nH]c2c1)CCCC3 — half-life (liver microsomes; 1 µM; pH 7.4): > 60 min
CCOc1ccc(Nc2c3c(nc4ccccc24)CCC3)cc1 — half-life (liver microsomes; 0.5 µM): 47 min
C=CCn1c(=O)c2cnc(Nc3ccc(N4CCN(C)CC4)cc3)nc2n1-c1ccc2c(n1)[C@@](O)(CC)CC2 — half-life (liver microsomes): 23 min
Cc1ncsc1-c1ccc([C@H](CC(=O)N2CCN(c3ccc(C#Cc4ccc(C(=O)N5CCC(n6cc(-c7ccc8c(c7)CCN8C(=O)Cc7cccc(OC(F)(F)F)c7)c7c(N)ncnc76)CC5)cc4)cn3)CC2)NC(=O)[C@@H]2C[C@@H](O)CN2C(=O)[C@@H](NC(=O)C2(F)CC2)C(C)(C)C)cc1 — half-life (hepatocytes; 1 µM): > 120 min
O=c1c2c([nH]c3ccc(F)c(Oc4ccc(OC(F)(F)F)cc4)c13)CCCC2 — half-life (liver microsomes; 1 µM; pH 7.4): 14.9 min
CCN(CC)CCNC(=O)c1c(C)[nH]c(/C=C2\C(=O)Nc3ccc(F)cc32)c1C — half-life (liver microsomes; 1 µM; pH 7.4): 27.5 min
O=c1c2ccc(Oc3ccccc3OC(F)(F)F)cc2[nH]c2cc(Cl)cc(F)c12 — half-life (liver microsomes; 1 µM; pH 7.4): > 60 min
CONC(=O)c1cccc2c1cc(C)n2-c1nc2c(c(NCc3ccccc3)n1)CCCN2 — half-life (liver microsomes; 1 µM; pH 7.4): 13.3 min
Cc1ccc2[nH]c(=S)n(Cc3cccnc3)c(=O)c2c1 — half-life (liver microsomes; 1 µM; pH 7.4): 10.6 min
COc1ccc(Cn2cc(CO[C@@H]3O[C@H]4[C@H](OC[C@H]4O)[C@H]3O)nn2)cc1 — half-life (liver microsomes): 120 min
NCc1ccc(-c2nn(Cc3ccccc3)c3ccccc23)o1 — half-life (liver microsomes): 34 min
COCC(=O)OCc1cc2[nH]c(=S)n(Cc3cccnc3)c(=O)c2cc1Cl — half-life (liver microsomes; 1 µM; pH 7.4): < 5 min
O=c1c2c([nH]c3cc(Oc4ccc(OC(F)(F)F)cc4)c(F)cc13)CCCC2 — half-life (liver microsomes; 1 µM; pH 7.4): 19.1 min
O=C1c2ccccc2C(=O)N1CCCN1CCN(C(c2ccc(F)cc2)c2ccc(F)cc2)CC1 — half-life (liver microsomes; 100 ng/mL): 10.2 min
O=c1c2c([nH]c3cc(Oc4ccc(OC(F)(F)F)cc4)ccc13)CCCC2 — half-life (liver microsomes; 1 µM; pH 7.4): 26.8 min
Cc1[nH]c(C)c(S(=O)(=O)Nc2ccc(C(F)(F)F)c(Cl)c2)c1C(=O)N1CCC(F)(F)C1 — half-life (liver microsomes): 10.2 min
CN(C)CCOc1ccc2c(=O)c3c([nH]c2c1)CCCC3 — half-life (liver microsomes; 1 µM; pH 7.4): > 60 min
NC(=NCCC[C@@H](C(=O)NCc1ccccc1)n1cc(-c2ccc(-c3ccccc3)cc2)nn1)c1ccc([N+](=O)[O-])o1 — half-life (liver microsomes): 29 min
O=c1c2cc(Cl)ccc2[nH]c(=S)n1Cc1ccc(-c2nnn[nH]2)nc1 — half-life (liver microsomes; 1 µM; pH 7.4): > 186 min
O=c1c2c([nH]c3ccc(Oc4ccc(OC(F)(F)F)cc4)cc13)CCCC2 — half-life (liver microsomes; 1 µM; pH 7.4): 25.1 min
OCc1ccc(-c2nn(Cc3ccccc3)c3ccccc23)o1 — half-life (hepatocytes): 6.6 min
O=c1c2c([nH]c3cccc(Oc4ccc(OC(F)(F)F)cc4)c13)CCCC2 — half-life (liver microsomes; 1 µM; pH 7.4): 12.7 min
Cc1[nH]c(C)c(S(=O)(=O)Nc2ccc(C(F)(F)F)c(Cl)c2)c1C(=O)N(C)C — half-life (liver microsomes): 8.7 min
